What was measured:
[1] = molecular target: Glutamate receptor ionotropic, NMDA 2B (Rattus norvegicus) (UniProt Q00960); experiment: Negative allosteric modulation of recombinant rat GluN2B receptor expressed in Xenopus laevis oocytes at 100 uM by two-electrode voltage clamp method; assay type: cell-based; settings: Oocyte
Procedure, shortened: (§1)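 Two-electrode voltage clamp of Xenopus oocytes expressing rat GluN1 with GluN2A, 2B, 2C or 2D. Holding potential −40 mV in recording solution (mM: 90 NaCl, 1 KCl, 0.5 BaCl2, 0.005 EDTA, 10 HEPES, pH 7.4, 23 °C). Compounds diluted from 20 mM DMSO stocks to 0.05–0.1% final DMSO. IC50 from a Hill fit to the averaged composite concentration–response curve, 5–24 oocytes from 2–4 frogs.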

[2] = molecular target: Glutamate receptor ionotropic, NMDA 2A (Rattus norvegicus, UniProt P35439+Q00959); experiment: Negative allosteric modulation of recombinant rat GluN2A receptor expressed in Xenopus laevis oocytes by two-electrode voltage clamp method; assay type: cell-based, Oocyte; procedure, shortened: as §1
Chain of Glutamate receptor ionotropic, NMDA 2A (Q00959 whole entry, one chain of several): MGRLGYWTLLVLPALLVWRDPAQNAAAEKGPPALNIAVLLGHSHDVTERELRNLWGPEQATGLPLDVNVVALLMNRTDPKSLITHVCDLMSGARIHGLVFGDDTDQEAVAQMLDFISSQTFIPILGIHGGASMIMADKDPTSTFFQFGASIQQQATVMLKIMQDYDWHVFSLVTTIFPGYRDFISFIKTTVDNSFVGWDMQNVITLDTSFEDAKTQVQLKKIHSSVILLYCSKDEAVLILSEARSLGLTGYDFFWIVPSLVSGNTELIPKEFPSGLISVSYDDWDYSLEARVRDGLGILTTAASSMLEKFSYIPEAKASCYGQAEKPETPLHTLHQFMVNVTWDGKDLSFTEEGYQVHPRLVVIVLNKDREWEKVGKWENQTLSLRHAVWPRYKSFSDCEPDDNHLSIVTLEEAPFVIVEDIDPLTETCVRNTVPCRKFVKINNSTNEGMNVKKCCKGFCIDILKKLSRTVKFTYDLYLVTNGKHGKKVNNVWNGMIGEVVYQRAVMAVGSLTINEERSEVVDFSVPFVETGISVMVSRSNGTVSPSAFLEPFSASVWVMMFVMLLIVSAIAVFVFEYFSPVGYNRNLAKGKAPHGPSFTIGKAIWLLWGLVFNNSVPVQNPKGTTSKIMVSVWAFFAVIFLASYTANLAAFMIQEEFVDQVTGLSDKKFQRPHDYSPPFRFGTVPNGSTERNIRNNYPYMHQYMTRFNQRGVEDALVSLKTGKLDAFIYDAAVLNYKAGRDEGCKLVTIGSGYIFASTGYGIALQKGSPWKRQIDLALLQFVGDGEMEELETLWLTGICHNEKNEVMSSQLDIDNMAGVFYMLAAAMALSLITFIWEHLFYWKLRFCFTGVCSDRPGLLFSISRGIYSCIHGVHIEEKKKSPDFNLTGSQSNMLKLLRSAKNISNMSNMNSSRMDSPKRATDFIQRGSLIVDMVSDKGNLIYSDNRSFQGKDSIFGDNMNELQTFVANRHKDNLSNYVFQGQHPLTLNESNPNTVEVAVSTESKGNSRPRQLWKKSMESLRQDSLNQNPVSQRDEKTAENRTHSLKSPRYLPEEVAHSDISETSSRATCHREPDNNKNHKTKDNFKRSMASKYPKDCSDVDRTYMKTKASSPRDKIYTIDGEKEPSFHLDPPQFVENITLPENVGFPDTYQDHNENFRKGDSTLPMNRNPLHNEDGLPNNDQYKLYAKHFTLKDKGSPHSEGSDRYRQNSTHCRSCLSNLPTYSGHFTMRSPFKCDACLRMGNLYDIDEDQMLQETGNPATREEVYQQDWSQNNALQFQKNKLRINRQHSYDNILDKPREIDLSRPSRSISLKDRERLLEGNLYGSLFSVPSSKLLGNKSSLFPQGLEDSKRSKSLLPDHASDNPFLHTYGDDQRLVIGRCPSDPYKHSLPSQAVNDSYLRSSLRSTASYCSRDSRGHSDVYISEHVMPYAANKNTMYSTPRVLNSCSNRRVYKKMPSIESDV

Rattus norvegicus [3] = organism: Rattus norvegicus; experiment: Selectivity ratio of IC50 for recombinant rat GluN2A receptor to IC50 for recombinant rat GluN2D receptor
Procedure, shortened: (§2)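 Rat GluN1 co-expressed with GluN2A, GluN2B or GluN2D in Xenopus oocytes. Two-electrode voltage clamp at −40 mV in 90 NaCl, 1 KCl, 0.5 BaCl2, 0.005 EDTA, 10 HEPES (mM), pH 7.4, 23 °C; final DMSO 0.1–0.05%. IC50s came from Hill fits to averaged composite concentration-response curves (5–24 oocytes, 2–4 frogs). Ratio is GluN2A or GluN2B IC50 over GluN2D IC50.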

[4] = molecular target: Glutamate receptor ionotropic, NMDA 2D (Rattus norvegicus, UniProt P35439+Q62645); experiment: Negative allosteric modulation of recombinant rat GluN2D receptor expressed in Xenopus laevis oocytes by two-electrode voltage clamp method; assay type: cell-based, Oocyte; procedure, shortened: as §1
Chain of Glutamate receptor ionotropic, NMDA 2D (Q62645 whole entry, one chain of several): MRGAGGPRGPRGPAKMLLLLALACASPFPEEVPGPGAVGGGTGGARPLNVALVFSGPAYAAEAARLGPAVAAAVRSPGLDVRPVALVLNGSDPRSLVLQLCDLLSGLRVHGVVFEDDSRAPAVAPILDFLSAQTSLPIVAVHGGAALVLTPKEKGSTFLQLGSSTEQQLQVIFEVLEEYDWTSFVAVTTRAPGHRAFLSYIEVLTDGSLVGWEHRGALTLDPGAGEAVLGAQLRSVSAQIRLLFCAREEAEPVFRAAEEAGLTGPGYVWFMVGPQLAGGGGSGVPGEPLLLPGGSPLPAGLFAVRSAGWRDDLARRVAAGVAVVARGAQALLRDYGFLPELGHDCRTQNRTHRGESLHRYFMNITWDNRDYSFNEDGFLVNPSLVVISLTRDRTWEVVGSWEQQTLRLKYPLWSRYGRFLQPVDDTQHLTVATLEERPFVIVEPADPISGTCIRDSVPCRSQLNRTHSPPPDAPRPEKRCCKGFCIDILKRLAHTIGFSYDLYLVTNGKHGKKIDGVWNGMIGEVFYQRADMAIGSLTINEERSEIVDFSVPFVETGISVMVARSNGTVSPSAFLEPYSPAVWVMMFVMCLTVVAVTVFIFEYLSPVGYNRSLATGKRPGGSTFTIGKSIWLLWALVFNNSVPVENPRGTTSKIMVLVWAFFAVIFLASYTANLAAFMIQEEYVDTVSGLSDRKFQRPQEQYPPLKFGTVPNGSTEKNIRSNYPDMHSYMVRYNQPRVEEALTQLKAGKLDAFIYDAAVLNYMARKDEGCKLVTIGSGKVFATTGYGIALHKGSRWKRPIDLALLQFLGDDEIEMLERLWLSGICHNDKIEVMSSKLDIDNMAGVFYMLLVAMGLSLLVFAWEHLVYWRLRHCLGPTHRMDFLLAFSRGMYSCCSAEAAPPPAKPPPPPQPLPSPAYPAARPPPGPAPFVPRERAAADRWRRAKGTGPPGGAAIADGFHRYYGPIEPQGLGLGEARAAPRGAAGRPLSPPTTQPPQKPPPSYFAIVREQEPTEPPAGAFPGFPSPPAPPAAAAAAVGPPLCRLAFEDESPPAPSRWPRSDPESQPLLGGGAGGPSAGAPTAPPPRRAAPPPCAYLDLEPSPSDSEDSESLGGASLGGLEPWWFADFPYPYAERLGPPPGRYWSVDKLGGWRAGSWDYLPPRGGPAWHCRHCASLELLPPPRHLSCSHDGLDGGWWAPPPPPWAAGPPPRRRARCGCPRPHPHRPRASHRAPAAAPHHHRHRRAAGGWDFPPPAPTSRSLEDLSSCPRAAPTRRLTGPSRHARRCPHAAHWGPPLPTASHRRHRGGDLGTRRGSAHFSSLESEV

[5] = molecular target: Glutamate receptor ionotropic, NMDA 2C (Rattus norvegicus, UniProt P35439+Q00961); experiment: Negative allosteric modulation of recombinant rat GluN2C receptor expressed in Xenopus laevis oocytes by two-electrode voltage clamp method; assay type: cell-based, Oocyte; procedure, shortened: as §1
[6] = molecular target: Glutamate receptor ionotropic, NMDA 2A (Rattus norvegicus) (UniProt Q00959); experiment: Negative allosteric modulation of recombinant rat GluN2A receptor expressed in Xenopus laevis oocytes at 100 uM by two-electrode voltage clamp method; assay type: cell-based; settings: Oocyte; procedure, shortened: as §1
Rattus norvegicus [7] = organism: Rattus norvegicus; experiment: Selectivity ratio of IC50 for recombinant rat GluN2B receptor to IC50 for recombinant rat GluN2D receptor; procedure, shortened: as §2
[8] = molecular target: Glutamate receptor ionotropic, NMDA 2B (Rattus norvegicus, UniProt P35439+Q00960); experiment: Negative allosteric modulation of recombinant rat GluN2B receptor expressed in Xenopus laevis oocytes by two-electrode voltage clamp method; assay type: cell-based, Oocyte; procedure, shortened: as §1
Chain of Glutamate receptor ionotropic, NMDA 2B (Q00960 whole entry, one chain of several): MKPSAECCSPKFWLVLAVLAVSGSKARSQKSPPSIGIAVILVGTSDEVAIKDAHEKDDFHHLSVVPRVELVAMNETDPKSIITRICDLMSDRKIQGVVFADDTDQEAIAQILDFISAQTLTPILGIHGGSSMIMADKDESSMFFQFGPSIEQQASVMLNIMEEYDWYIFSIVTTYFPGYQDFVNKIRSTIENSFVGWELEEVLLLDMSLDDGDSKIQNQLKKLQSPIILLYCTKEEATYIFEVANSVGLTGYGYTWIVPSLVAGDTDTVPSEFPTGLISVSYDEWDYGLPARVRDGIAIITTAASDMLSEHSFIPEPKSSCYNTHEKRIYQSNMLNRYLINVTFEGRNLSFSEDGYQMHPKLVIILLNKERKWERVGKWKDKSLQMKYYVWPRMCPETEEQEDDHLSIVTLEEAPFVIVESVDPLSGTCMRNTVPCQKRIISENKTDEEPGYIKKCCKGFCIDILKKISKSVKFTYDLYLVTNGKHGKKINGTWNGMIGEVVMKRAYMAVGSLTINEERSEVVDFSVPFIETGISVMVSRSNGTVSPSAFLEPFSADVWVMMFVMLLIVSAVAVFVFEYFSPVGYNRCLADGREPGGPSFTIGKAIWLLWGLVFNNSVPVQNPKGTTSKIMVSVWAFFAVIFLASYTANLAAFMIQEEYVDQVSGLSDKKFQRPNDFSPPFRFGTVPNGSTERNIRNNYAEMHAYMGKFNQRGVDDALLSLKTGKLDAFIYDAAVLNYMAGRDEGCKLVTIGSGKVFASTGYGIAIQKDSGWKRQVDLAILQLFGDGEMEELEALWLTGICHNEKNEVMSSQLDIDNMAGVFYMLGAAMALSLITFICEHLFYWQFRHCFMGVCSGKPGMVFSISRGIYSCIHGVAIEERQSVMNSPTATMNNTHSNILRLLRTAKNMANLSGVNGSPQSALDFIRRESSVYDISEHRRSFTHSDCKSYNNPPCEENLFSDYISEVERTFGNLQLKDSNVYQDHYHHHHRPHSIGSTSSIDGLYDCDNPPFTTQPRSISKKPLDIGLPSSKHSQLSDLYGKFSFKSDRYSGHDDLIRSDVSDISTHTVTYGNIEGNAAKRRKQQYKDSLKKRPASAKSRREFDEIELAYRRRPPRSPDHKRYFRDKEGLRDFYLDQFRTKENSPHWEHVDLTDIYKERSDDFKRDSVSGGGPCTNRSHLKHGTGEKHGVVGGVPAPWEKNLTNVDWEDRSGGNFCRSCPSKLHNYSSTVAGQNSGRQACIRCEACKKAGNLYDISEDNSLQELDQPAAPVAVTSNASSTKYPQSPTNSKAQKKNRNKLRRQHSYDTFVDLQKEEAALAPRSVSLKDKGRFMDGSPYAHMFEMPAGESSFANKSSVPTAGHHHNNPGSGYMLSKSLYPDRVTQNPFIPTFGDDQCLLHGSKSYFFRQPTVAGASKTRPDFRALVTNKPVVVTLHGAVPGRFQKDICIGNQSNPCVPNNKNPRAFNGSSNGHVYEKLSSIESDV

SMILES | inhibition [1] | IC50 [2] | Ratio IC50 (Rattus norvegicus [3]) | IC50 [4] | IC50 [5] | inhibition [6] | Ratio IC50 (Rattus norvegicus [7]) | IC50 [8]
N#Cc1ccc(-c2c(C3=NN(C(=O)CCC(=O)O)C(c4ccc(Cl)cc4)C3)c(=O)[nH]c3ccccc23)cc1 (stereo not drawn) | < 30% | 156 µM | 22 | 7 µM | 12 µM | – | – | –
O=C(O)/C=C/C(=O)N1N=C(c2c(-c3ccccc3)c3cc(Cl)ccc3[nH]c2=O)CC1c1ccc(Br)cc1 (stereo not drawn) | < 30% | – | – | 1.4 µM | 2.1 µM | < 30% | – | –
O=C(O)CCCC(=O)N1N=C(c2c(-c3ccccc3)c3cc(Cl)ccc3[nH]c2=O)CC1c1ccc([N+](=O)[O-])cc1 (stereo not drawn) | – | 109 µM | 10 | 11 µM | 10 µM | – | 8 | 92 µM
O=C(O)CCC(=O)N1N=C(c2c(-c3ccc(F)c(Cl)c3)c3ccccc3[nH]c2=O)CC1c1ccc(Cl)cc1 (stereo not drawn) | – | 19 µM | 19 | 1 µM | 1.4 µM | – | 34 | 34 µM
O=C(O)CCC(=O)N1N=C(c2c(-c3ccccc3)c3cc(Cl)ccc3[nH]c2=O)CC1c1ccc(F)cc1 (stereo not drawn) | – | 128 µM | 9 | 14 µM | 23 µM | – | 6 | 87 µM
O=C(O)CCC(=O)N1N=C(c2c(O)nc3ccc(Cl)cc3c2-c2ccccc2)CC1c1ccccc1 (stereo not drawn) | < 30% | – | – | – | – | < 30% | – | –
O=C(O)CCC(=O)N1N=C(c2c(-c3ccc(Cl)cc3)c3ccccc3[nH]c2=O)CC1c1ccccc1 (stereo not drawn) | – | 49 µM | 4 | 11 µM | 13 µM | – | 13 | 143 µM
Cc1ccc(-c2c(C3=NN(C(=O)CCC(=O)O)C(c4ccc(Cl)cc4)C3)c(=O)[nH]c3ccccc23)cc1 (stereo not drawn) | – | 33 µM | 24 | 1.4 µM | 2.5 µM | – | 30 | 42 µM
COC(=O)/C=C/C(=O)N1N=C(c2c(-c3ccc(Br)cc3)c3ccccc3[nH]c2=O)CC1c1ccc(Cl)cc1 (stereo not drawn) | < 30% | – | – | 95 µM | 59 µM | < 30% | – | –
O=C(O)CCCC(=O)N1N=C(c2c(-c3ccc(Br)cc3)c3ccccc3[nH]c2=O)CC1c1ccc(Cl)cc1 (stereo not drawn) | – | 10 µM | 33 | 0.32 µM | 0.6 µM | – | 91 | 29 µM
Cc1cccc(-c2c(C3=NN(C(=O)CCC(=O)O)C(c4ccc(Cl)cc4)C3)c(=O)[nH]c3ccccc23)c1 (stereo not drawn) | – | 24 µM | 13 | 1.9 µM | 4 µM | – | 37 | 71 µM
O=C(O)CCC(=O)N1N=C(c2c(-c3cccc(F)c3)c3ccccc3[nH]c2=O)CC1c1ccc(Cl)cc1 (stereo not drawn) | – | 46 µM | 67 | 0.69 µM | 1.1 µM | – | 101 | 70 µM
O=C(O)CCC(=O)N1N=C(c2c(-c3ccc(Cl)cc3)c3ccccc3[nH]c2=O)C[C@@H]1c1ccc(Cl)cc1 | – | 45 µM | 23 | 1.9 µM | 2.1 µM | – | 49 | 52 µM
O=C(O)CCC(=O)N1N=C(c2c(-c3ccccc3)c3cc(Cl)ccc3[nH]c2=O)CC1c1ccc([N+](=O)[O-])cc1 (stereo not drawn) | – | 91 µM | 85 | 1.1 µM | 0.9 µM | – | 42 | 45 µM
O=C(O)CCC(=O)N1N=C(c2c(-c3ccc(C(F)(F)F)cc3)c3ccccc3[nH]c2=O)CC1c1ccc(Cl)cc1 (stereo not drawn) | – | 29 µM | 10 | 2.8 µM | 3.6 µM | – | 14 | 39 µM
O=C(O)CCCC(=O)N1N=C(c2c(-c3ccccc3)c3cc(Cl)ccc3[nH]c2=O)CC1c1ccc(Br)cc1 (stereo not drawn) | – | 78 µM | 20 | 4 µM | 6.4 µM | – | 23 | 90 µM
COc1ccc(-c2c(C3=NN(C(=O)CCC(=O)O)C(c4ccc(Cl)cc4)C3)c(=O)[nH]c3ccccc23)cc1 (stereo not drawn) | – | 62 µM | 27 | 2.3 µM | 5 µM | – | 33 | 75 µM
O=C(O)CCC(=O)N1N=C(c2c(-c3ccc(Br)cc3)c3ccccc3[nH]c2=O)CC1c1ccccc1 (stereo not drawn) | – | 64 µM | 7 | 9.1 µM | 10 µM | – | 12 | 113 µM

Further lines, results first:

inhibition [1] | IC50 [2] | Ratio IC50 (Rattus norvegicus [3]) | IC50 [4] | IC50 [5] | inhibition [6] | Ratio IC50 (Rattus norvegicus [7]) | IC50 [8] | SMILES
< 30% | – | – | 13 µM | 19 µM | < 30% | – | – | N#Cc1cccc(-c2c(C3=NN(C(=O)CCC(=O)O)C(c4ccc(Cl)cc4)C3)c(=O)[nH]c3ccccc23)c1 (stereo not drawn)
< 30% | – | – | 4.5 µM | 5.5 µM | < 30% | – | – | O=C(O)CCC(=O)N1N=C(c2c(-c3ccccc3)c3cc(Cl)ccc3[nH]c2=O)CC1c1ccc(Cl)cc1 (stereo not drawn)
– | – | – | 23 µM | 23 µM | < 30% | 4 | 90 µM | O=C(O)CCC(=O)N1N=C(c2c(-c3ccccc3)c3cc(Cl)ccc3[nH]c2=O)CC1c1ccc2c(c1)OCO2 (stereo not drawn)
– | – | – | 3.1 µM | 3.6 µM | < 30% | – | – | O=C(O)CCC(=O)N1N=C(c2c(-c3ccccc3)c3cc(Cl)ccc3[nH]c2=O)CC1c1ccc(Br)cc1 (stereo not drawn)
< 30% | – | – | – | 93 µM | < 30% | – | – | COC(=O)c1ccc(C2CC(c3c(-c4ccccc4)c4cc(Cl)ccc4[nH]c3=O)=NN2C(=O)CCC(=O)O)cc1 (stereo not drawn)
– | 21 µM | 32 | 0.66 µM | 0.78 µM | – | 108 | 71 µM | O=C(O)CCC(=O)N1N=C(c2c(-c3ccc(F)c(F)c3)c3ccccc3[nH]c2=O)CC1c1ccc(Cl)cc1 (stereo not drawn)
– | 28 µM | 11 | 2.6 µM | 3.4 µM | – | 18 | 47 µM | O=C(O)CCC(=O)N1N=C(c2c(-c3cccc(C(F)(F)F)c3)c3ccccc3[nH]c2=O)CC1c1ccc(Cl)cc1 (stereo not drawn)
– | 74 µM | 15 | 5 µM | 8.9 µM | – | 7 | 37 µM | O=C(O)/C=C\C(=O)N1N=C(c2c(-c3ccccc3)c3cc(Cl)ccc3[nH]c2=O)CC1c1ccc(Br)cc1 (stereo not drawn)
– | 20 µM | 20 | 1 µM | 2.1 µM | – | 43 | 43 µM | O=C(O)CCC(=O)N1N=C(c2c(-c3cccc(Cl)c3)c3ccccc3[nH]c2=O)CC1c1ccc(Cl)cc1 (stereo not drawn)
– | 110 µM | 24 | 4.5 µM | 7.8 µM | – | 34 | 152 µM | COc1cccc(-c2c(C3=NN(C(=O)CCC(=O)O)C(c4ccc(Cl)cc4)C3)c(=O)[nH]c3ccccc23)c1 (stereo not drawn)
– | 34 µM | 31 | 1.1 µM | 2 µM | – | 18 | 20 µM | NC(=O)CCC(=O)N1N=C(c2c(-c3ccc(Cl)cc3)c3ccccc3[nH]c2=O)CC1c1ccc(Cl)cc1 (stereo not drawn)
< 30% | – | – | 19 µM | 39 µM | < 30% | – | – | CN(C)c1ccc(C2CC(c3c(-c4ccccc4)c4cc(Cl)ccc4[nH]c3=O)=NN2C(=O)CCC(=O)O)cc1 (stereo not drawn)
